Experimental data reported in the array DNA melting data of Ke et al. (doi:10.1101/2024.01.08.574731).

Tests used:
[1] = melting temperature; fluorescence melt of hairpins on a sequencing array, two-state fit, raised by 9.35 °C to match UV melts; conditions: sodium 0.088 M
How it was run: (§1)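 Melting temperature and folding enthalpy were obtained by bootstrapped two-state fitting. Fits used Cy3 fluorescence of library hairpins with annealed Cy3 and quencher oligos on a sequenced MiSeq flow cell, imaged in 50 mM Na-HEPES pH 8.0, 25 mM NaCl in 2.5 °C steps up to 60 °C and normalised to pre-quench Cy3 and control constructs. Four replicates were combined by inverse-variance weighting, and fitted temperatures were raised by 9.35 °C to match UV melts.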

[2] = folding enthalpy; higher = less favourable; fluorescence melt of hairpins on a sequencing array, two-state fit; conditions: sodium 0.088 M
How it was run: as §1

GTTATCCCGAAAGGGAAC (((..(((....))))))
Tm [1]: 26.8 °C | folding enthalpy [2]: -10 kcal/mol

GTTATCCGAAAGGAAAC (((.(((....))))))
Tm [1]: 31.5 °C | folding enthalpy [2]: -14.5 kcal/mol

GTTATCCGAAAGGACAAC (((.(((....))).)))
Tm [1]: 39.6 °C | folding enthalpy [2]: -26.3 kcal/mol

GTTATCGAAAGATGAAC ((((((....))).)))
Tm [1]: 26.4 °C | folding enthalpy [2]: -13.2 kcal/mol

GTTATGCGAAAGCAGAAC (((.(((....))).)))
Tm [1]: 55.9 °C | folding enthalpy [2]: -31.5 kcal/mol

GTTATGGGAAACCATAGC (.(((((....))))).)
Tm [1]: 36.9 °C | folding enthalpy [2]: -24.1 kcal/mol

GTTATTGGAAACAATAAC (((((((....)))))))
Tm [1]: 49.7 °C | folding enthalpy [2]: -35 kcal/mol

GTTCAACGAAAGTTAAAC (((.(((....))).)))
Tm [1]: 30.7 °C | folding enthalpy [2]: -18.6 kcal/mol

GTTCAAGAAATTGAAC ((((((....))))))
Tm [1]: 45.1 °C | folding enthalpy [2]: -29.2 kcal/mol

GTTCAAGCGAAAGCTAAC (((..(((....))))))
Tm [1]: 24.9 °C | folding enthalpy [2]: -11.4 kcal/mol

GTTCACCGAAAGGTAAC (((.(((....))))))
Tm [1]: 36.3 °C | folding enthalpy [2]: -16.3 kcal/mol

GTTCACCGAAAGGTCAAC (((.(((....))).)))
Tm [1]: 33 °C | folding enthalpy [2]: -18.4 kcal/mol

GTTCACGAAAGTGAAAAC ((((((....)))..)))
Tm [1]: 40.5 °C | folding enthalpy [2]: -11.7 kcal/mol

GTTCACGAAAGTGGGAAC ((((((....)))..)))
Tm [1]: 35.4 °C | folding enthalpy [2]: -13.3 kcal/mol

GTTCACGGAAACATGAAC (((((.(....).)))))
Tm [1]: 36.6 °C | folding enthalpy [2]: -21.1 kcal/mol

GTTCACGGAAACGTGGAC ((.((((....)))).))
Tm [1]: 52.8 °C | folding enthalpy [2]: -29.2 kcal/mol

GTTCACTCGAAAGAGAAC (((..(((....))))))
Tm [1]: 27.8 °C | folding enthalpy [2]: -9.99 kcal/mol

GTTCAGCGAAAGCTTAAC (((.(((....))).)))
Tm [1]: 40.9 °C | folding enthalpy [2]: -30.2 kcal/mol

GTTCAGGGAAACTTGAGC (.(((.(....).))).)
Tm [1]: 30.2 °C | folding enthalpy [2]: -18.4 kcal/mol

GTTCCAGGAAACTGGAAC (((((((....)))))))
Tm [1]: 60.4 °C | folding enthalpy [2]: -42.2 kcal/mol

GTTCCAGGAAACTGGAGC (.(((((....))))).)
Tm [1]: 47.2 °C | folding enthalpy [2]: -19.6 kcal/mol

GTTCCCGAAAGGGAAAC ((((((....))).)))
Tm [1]: 49.6 °C | folding enthalpy [2]: -12.6 kcal/mol

GTTCCCGAAAGGGACAAC ((((((....)))..)))
Tm [1]: 33.6 °C | folding enthalpy [2]: -8.79 kcal/mol

GTTCCCGGAAACGAGAAC ((((.((....)).))))
Tm [1]: 40.8 °C | folding enthalpy [2]: -30.2 kcal/mol

GTTCCGAAAGGAAC (((((....)))))
Tm [1]: 66.9 °C | folding enthalpy [2]: -29.5 kcal/mol

GTTCCGCGAAAGCGCAAC (((.(((....))).)))
Tm [1]: 38.4 °C | folding enthalpy [2]: -13.3 kcal/mol

GTTCCGGGAAACCGGAGC (.(((((....))))).)
Tm [1]: 53.6 °C | folding enthalpy [2]: -22.4 kcal/mol

GTTCCGGGAAACTGGAGC (.(((.(....).))).)
Tm [1]: 36.1 °C | folding enthalpy [2]: -21.2 kcal/mol

GTTCCTCGAAAGAGCAAC (((.(((....))).)))
Tm [1]: 29.4 °C | folding enthalpy [2]: -14.3 kcal/mol

GTTCGACGAAAGTCAAAC (((.(((....))).)))
Tm [1]: 41.7 °C | folding enthalpy [2]: -21.3 kcal/mol

GTTCGACGAAAGTCAAC (((.(((....))))))
Tm [1]: 36.8 °C | folding enthalpy [2]: -15.8 kcal/mol

GTTCGAGAAATCGAAC ((((((....))))))
Tm [1]: 54.9 °C | folding enthalpy [2]: -39.8 kcal/mol

GTTCGAGGAAACTCGAAC (((((((....)))))))
Tm [1]: 65 °C | folding enthalpy [2]: -42.3 kcal/mol

GTTCGAGGAAACTTGGAC ((.(.((....)).).))
Tm [1]: 31.2 °C | folding enthalpy [2]: -16 kcal/mol

GTTCGCCGAAAGGCAAC (((.(((....))))))
Tm [1]: 43.3 °C | folding enthalpy [2]: -12.5 kcal/mol

GTTCGCGAAAGCGGCAAC ((((((....)))..)))
Tm [1]: 26.8 °C | folding enthalpy [2]: -10.2 kcal/mol

GTTCGCGAAAGCGGTAAC ((((((....)))..)))
Tm [1]: 30.7 °C | folding enthalpy [2]: -11 kcal/mol

GTTCGCGAAAGCGTAAC ((((((....))).)))
Tm [1]: 48 °C | folding enthalpy [2]: -13.8 kcal/mol

GTTCGGCCGAAAGGCAAC (((..(((....))))))
Tm [1]: 31.3 °C | folding enthalpy [2]: -6.89 kcal/mol

GTTCGGCGAAAGCCAAC (((.(((....))))))
Tm [1]: 42.9 °C | folding enthalpy [2]: -12.3 kcal/mol

GTTCGGCGAAAGCCCAAC (((.(((....))).)))
Tm [1]: 37.1 °C | folding enthalpy [2]: -11.2 kcal/mol

GTTCGGGGAAACCCGAGC (.(((((....))))).)
Tm [1]: 53.3 °C | folding enthalpy [2]: -25.5 kcal/mol

GTTCGGGGAAACCTGAAC ((((.((....)).))))
Tm [1]: 49.9 °C | folding enthalpy [2]: -38.9 kcal/mol

GTTCGGGGAAACCTGAGC (.((.((....)).)).)
Tm [1]: 32.6 °C | folding enthalpy [2]: -20.5 kcal/mol

GTTCGTCGAAAGACAAC (((.(((....))))))
Tm [1]: 42.5 °C | folding enthalpy [2]: -17.2 kcal/mol

GTTCGTGGAAACACGGAC ((.((((....)))).))
Tm [1]: 54.5 °C | folding enthalpy [2]: -42.5 kcal/mol

GTTCGTGGAAACATGAAC ((((.((....)).))))
Tm [1]: 47.5 °C | folding enthalpy [2]: -37.7 kcal/mol

GTTCTAGGAAACTAGGAC ((.((((....)))).))
Tm [1]: 39.7 °C | folding enthalpy [2]: -28.5 kcal/mol

GTTCTCCGAAAGGAAAAC (((.(((....))).)))
Tm [1]: 35.5 °C | folding enthalpy [2]: -25.2 kcal/mol

GTTCTCGAAAGAGGAAC ((((((....))).)))
Tm [1]: 38.3 °C | folding enthalpy [2]: -20.8 kcal/mol

GTTCTCGAAAGAGTCAAC ((((((....)))..)))
Tm [1]: 23.2 °C | folding enthalpy [2]: -10.2 kcal/mol

GTTCTCGCGAAAGCGAAC (((..(((....))))))
Tm [1]: 27.8 °C | folding enthalpy [2]: -7.5 kcal/mol

GTTCTCGGAAACGAGAAC (((((((....)))))))
Tm [1]: 65.7 °C | folding enthalpy [2]: -34.5 kcal/mol

GTTCTGCCGAAAGGCAAC (((..(((....))))))
Tm [1]: 25.1 °C | folding enthalpy [2]: -7.25 kcal/mol

GTTCTGGGAAACCAAAAC (((.(((....))).)))
Tm [1]: 26.5 °C | folding enthalpy [2]: -12.4 kcal/mol

GTTCTGGGAAACCAGAAC (((((((....)))))))
Tm [1]: 60.5 °C | folding enthalpy [2]: -42.9 kcal/mol

GTTCTGGGAAACCAGGAC ((.((((....)))).))
Tm [1]: 49.1 °C | folding enthalpy [2]: -31.8 kcal/mol

GTTCTGGGAAACTAGAAC (((((.(....).)))))
Tm [1]: 42.9 °C | folding enthalpy [2]: -29.6 kcal/mol

GTTCTTACGAAAGTAAAC (((..(((....))))))
Tm [1]: 21.9 °C | folding enthalpy [2]: -6.21 kcal/mol

GTTCTTGGAAACAAGGAC ((.((((....)))).))
Tm [1]: 44.6 °C | folding enthalpy [2]: -23.9 kcal/mol

GTTGAACGAAAGTTAAC (((.(((....))))))
Tm [1]: 30 °C | folding enthalpy [2]: -12.3 kcal/mol

GTTGAACGAAAGTTTAAC (((.(((....))).)))
Tm [1]: 45.3 °C | folding enthalpy [2]: -31.7 kcal/mol

GTTGAAGGAAACTTTAAC (((.(((....))).)))
Tm [1]: 32.1 °C | folding enthalpy [2]: -17.7 kcal/mol

GTTGACCGAAAGGTAAC (((.(((....))))))
Tm [1]: 38.1 °C | folding enthalpy [2]: -16.4 kcal/mol

GTTGACGAAAGTCACAAC ((((((....)))..)))
Tm [1]: 36.2 °C | folding enthalpy [2]: -9.62 kcal/mol

GTTGACGAAAGTCTGAAC ((((((....)))..)))
Tm [1]: 25.1 °C | folding enthalpy [2]: -11.5 kcal/mol

GTTGACGGAAACATCAAC (((((.(....).)))))
Tm [1]: 37.2 °C | folding enthalpy [2]: -31.8 kcal/mol

GTTGACGGAAACGTCAGC (.(((((....))))).)
Tm [1]: 52.5 °C | folding enthalpy [2]: -22 kcal/mol

GTTGAGGGAAACCCCAAC ((((.((....)).))))
Tm [1]: 43.3 °C | folding enthalpy [2]: -26.1 kcal/mol

GTTGAGTCGAAAGACAAC (((..(((....))))))
Tm [1]: 31 °C | folding enthalpy [2]: -14.6 kcal/mol

GTTGATCCGAAAGGAAAC (((..(((....))))))
Tm [1]: 27.6 °C | folding enthalpy [2]: -20.8 kcal/mol

GTTGATCGAAAGATAAC (((.(((....))))))
Tm [1]: 28.9 °C | folding enthalpy [2]: -13.3 kcal/mol

GTTGATCGAAAGATTAAC (((.(((....))).)))
Tm [1]: 44.8 °C | folding enthalpy [2]: -30.6 kcal/mol

GTTGATGCGAAAGCAAAC (((..(((....))))))
Tm [1]: 37.1 °C | folding enthalpy [2]: -13.8 kcal/mol

GTTGATGGAAACATCAAC (((((((....)))))))
Tm [1]: 57.7 °C | folding enthalpy [2]: -46.2 kcal/mol

GTTGATGGAAACATCAGC (.(((((....))))).)
Tm [1]: 46.5 °C | folding enthalpy [2]: -25 kcal/mol

GTTGATGGAAACATTAAC (((.(((....))).)))
Tm [1]: 37.5 °C | folding enthalpy [2]: -34.1 kcal/mol

GTTGCACGAAAGTGAAC (((.(((....))))))
Tm [1]: 39.2 °C | folding enthalpy [2]: -14.1 kcal/mol

GTTGCAGGAAACTGCGAC ((.((((....)))).))
Tm [1]: 53.9 °C | folding enthalpy [2]: -28 kcal/mol

GTTGCCACGAAAGTGAAC (((..(((....))))))
Tm [1]: 30.6 °C | folding enthalpy [2]: -11.8 kcal/mol

GTTGCCGAAAGGCCAAAC ((((((....)))..)))
Tm [1]: 26.9 °C | folding enthalpy [2]: -10.3 kcal/mol

GTTGCCGAAAGGCGAAAC ((((((....)))..)))
Tm [1]: 33.2 °C | folding enthalpy [2]: -9.33 kcal/mol

GTTGCCGAAAGGCGCAAC ((((((....)))..)))
Tm [1]: 31.9 °C | folding enthalpy [2]: -8.82 kcal/mol

GTTGCCTCGAAAGAGAAC (((..(((....))))))
Tm [1]: 25.4 °C | folding enthalpy [2]: -12.1 kcal/mol

GTTGCGACGAAAGTCAAC (((..(((....))))))
Tm [1]: 33.5 °C | folding enthalpy [2]: -16.8 kcal/mol

GTTGCGCGAAAGCGAAC (((.(((....))))))
Tm [1]: 45.5 °C | folding enthalpy [2]: -13.4 kcal/mol

GTTGCGCGAAAGCGGAAC (((.(((....))).)))
Tm [1]: 67.6 °C | folding enthalpy [2]: -30.9 kcal/mol

GTTGCGGGAAACCGTGAC ((..(((....)))..))
Tm [1]: 45.2 °C | folding enthalpy [2]: -20.2 kcal/mol

GTTGCGGGAAACTGCAGC (.(((.(....).))).)
Tm [1]: 45 °C | folding enthalpy [2]: -15.8 kcal/mol

GTTGCTGAAAAGCAAC ((((((....))))))
Tm [1]: 66 °C | folding enthalpy [2]: -32.8 kcal/mol

GTTGCTGCGAAAGCAAAC (((..(((....))))))
Tm [1]: 37.8 °C | folding enthalpy [2]: -14.3 kcal/mol
